The subject of assay [1] is Cowpox virus. The experiment in a line: Antiviral activity against cowpox virus Brighton by plaque reduction in HFF cells. It is filed as functional, organism-based.
In the next assay the test system is Vaccinia virus. The experiment in a line: Antiviral activity against vaccinia virus Copenhagen assessed as plaque reduction in HFF cells. Type of assay: functional, organism-based. To be noted: Orthopoxvirus vaccinia.
Another assay has as its system HFF. Kind of assay: Cytotoxicity against HFF cell line by neutral red toxicity assay. To be noted: Homo sapiens. Type of assay: functional. The procedure, abridged:
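Confluent uninfected HFF monolayers exposed to various drug concentrations for 7 days at 37 °C. Viability read by neutral red uptake. CC50 is the concentration reducing neutral red uptake by 50%.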

For assay [2], the system named is Cowpox virus. Kind of assay: Antiviral activity against cowpox virus Brighton measured as cytopathogenicity in HFF cells. Type of assay: functional, organism-based.

The source of these data is ChEMBL document CHEMBL1148520, “5-(Dimethoxymethyl)-2'-deoxyuridine: a novel gem diether nucleoside with anti-orthopoxvirus activity” (J Med Chem, 2006).

Where only a bound is given, the exact number is not on record here.

As for `CCOC(OCC)c1cn(C2C[C@H](OC(C)=O)[C@@H](COC(C)=O)O2)c(=O)[nH]c1=O` (stereo not given in full), the figures for the EC50 with Cowpox virus [1], in the assay with Vaccinia virus and in the assay with Cowpox virus [2] were 25.8 µM, 79 µM and 52.4 µM, respectively. Moreover, the CC50 with HFF is > 300 µM.

As for `COC(OC)c1cnc(O)nc1O`, in the assay on HFF, the CC50 is > 300 µM. Besides, in the assay on Cowpox virus [2], the EC50 was > 300 µM.

For `CC(=O)OC[C@H]1OC(n2cc(C3OCCCO3)c(=O)[nH]c2=O)C[C@@H]1OC(C)=O` (stereo not given in full), the CC50 with HFF was > 300 µM. Further, the EC50 in the assay on Cowpox virus [2] is > 300 µM.

Consider `CC(=O)OC[C@H]1OC(n2cc(C=O)c(=O)[nH]c2=O)C[C@@H]1OC(C)=O` (stereo not given in full), for which, in the assay with HFF, the CC50 was > 300 µM. The EC50 in the assay on Cowpox virus [2] was > 300 µM.

With `COC(OC)c1cn(C2C[C@H](OC(C)=O)[C@@H](COC(C)=O)O2)c(=O)[nH]c1=O` (stereo not given in full), the CC50 in the assay with HFF was > 300 µM. The EC50 in the assay on Cowpox virus [2] is > 300 µM.

As to `COC(OC)c1cn(C2C[C@H](O)[C@@H](CO)O2)c(=O)[nH]c1=O` (stereo not given in full), the results for the EC50 in the assay on Cowpox virus [1], with Vaccinia virus and with Cowpox virus [2] were 7.4 µM, 9 µM and 11.7 µM, respectively. In addition, the CC50 in the assay with HFF was > 300 µM.

Take `O=Cc1cn([C@H]2C[C@H](O)[C@@H](CO)O2)c(=O)[nH]c1=O`: the CC50 with HFF is > 300 µM. Moreover, the EC50 in the assay with Cowpox virus [2] was > 300 µM.

Take `CC(=O)OC[C@H]1OC(n2cc(C3OCCO3)c(=O)[nH]c2=O)C[C@@H]1OC(C)=O` (stereo not given in full): in the assay on HFF, the CC50 was > 300 µM. Moreover, the EC50 with Cowpox virus [2] was > 300 µM.

For the compound `CCOC(OCC)c1cn(C2C[C@H](O)[C@@H](CO)O2)c(=O)[nH]c1=O` (stereo not given in full), the CC50 with HFF is > 300 µM. Also, in the assay on Cowpox virus [2], the EC50 is > 60 µM.

With `O=c1[nH]c(=O)n(C2CC(O)[C@@H](CO)O2)cc1C1OCCO1` (single isomer, unassigned), in the assay with HFF, the CC50 was > 300 µM. Also, in the assay with Cowpox virus [2], the EC50 is > 300 µM.

Regarding `O=c1[nH]c(=O)n(C2CC(O)[C@@H](CO)O2)cc1C1OCCCO1` (single isomer, unassigned), the CC50 with HFF is > 300 µM. Also, in the assay on Cowpox virus [2], the EC50 is > 300 µM.

As for `Nc1ccn(C[C@@H](CO)OCP(=O)(O)O)c(=O)n1` [CIDOFOVIR], the values for the concentration giving a half-maximal response (EC50) in the assay on Cowpox virus [1], with Vaccinia virus and with Cowpox virus [2] were 9 µM, 9 µM and 8.3 µM, respectively. In the assay with HFF, the CC50 was > 300 µM.

Broadly, the EC50 is the midpoint of the concentration-response curve. As a reminder, the CC50 is the concentration that lowers cell viability or growth by half.
